“And” between values parts separate entries of the source, which are not always exact repeats. Equal entries are not always repeated. The source made the active and inactive calls.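 How the source made its calls: active means viability under 80% at some tested dose in each replicate, a sign of cell toxicity; inconclusive means meets the active limit in only one replicate; inactive means the rest.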
Key:
[1] = tested on: Bladder 5637 cells viability, CellTiter-Glo, 72 h; assay: 5637 bladder carcinoma cell viability loss – set 5, cytotoxicity control for bacterial capsule biogenesis inhibitor project, dose response (AID 602414)
In short: (§1)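 Material – bladder carcinoma 5637 cells · Times – 72 h exposure · Signal – CellTiter-Glo luminescence · Measure – percent viability versus mean cell-only control, CC50 from curve fit · Controls – Hyamine positive control, untreated cell control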

[2] = as above; conditions: Bladder 5637 cells viability, CellTiter-Glo, 72 h
In short: as §1

SMILES	CC50 [1]	further results
CCCCOc1ccc(-c2cc(NC(=O)c3cc(Br)c(Br)o3)c(C(=O)O)s2)cc1	31.7 µM	
O=S(=O)(Nc1nc2ccc(OC(F)(F)F)cc2s1)c1ccc(Br)s1	65.9 µM	
O=C(Nc1cc(-c2ccc(OCCC(F)(F)F)cc2)sc1C(=O)O)c1ccc(Br)o1	41.7 µM	
O=C(Nc1cc(-c2ccccc2)sc1C(=O)O)c1ccc2c(c1)OCCO2	121 µM	
CC(C)c1ccc(-c2cc(NC(=O)c3ccc(Br)o3)c(C(=O)O)s2)cc1	50.4 µM	
O=C(ONc1ccc(N=NC(=O)c2ccccc2O)cc1)c1ccccc1	12.8 µM	
O=S(=O)(Nc1nc2ccc(F)cc2s1)c1ccc(Br)s1	135 µM	
CC(C)c1ccc(-c2cc(NC(=O)c3cc4ccccc4o3)c(C(=O)O)s2)cc1	47.2 µM	
O=C(Nc1cc(-c2ccc(C(F)(F)F)cc2)sc1C(=O)O)c1ccc(Br)s1	38.5 µM	
CCCc1ccc(-c2cc(NC(=O)c3c(F)cc(F)cc3F)c(C(=O)O)s2)cc1	69.9 µM	
O=C(O)c1sc(-c2ccc(OCCC(F)(F)F)cc2)cc1NC(=O)c1c(F)cccc1F	68.4 µM	
O=C(O)c1sc(-c2ccc(OCC(F)(F)F)cc2)cc1NC(=O)c1c(F)cccc1F	75.2 µM	
CCOc1ccc(-c2cc(NC(=O)c3cccc(Cl)c3)c(C(=O)O)s2)cc1	43.6 µM	
CC(C)c1ccc(-c2cc(NC(=O)c3ccc(Br)s3)c(C(=O)O)s2)cc1	33.1 µM	
COc1ccc(-c2cc(NC(=O)c3cccc(F)c3)c(C(=O)O)s2)cc1	44.8 µM	
CCCc1ccc(-c2cc(NC(=O)c3cc(Br)c(Br)o3)c(C(=O)O)s2)cc1	41 µM	
O=C(Nc1cc(-c2ccc(OCCCC(F)(F)F)cc2)sc1C(=O)O)c1cc(Br)c(Br)o1	26.6 µM and 251 µM	
O=C(Nc1cc(-c2ccccc2)sc1C(=O)O)c1cccc(Cl)c1	35 µM	
O=C(O)c1sc(-c2ccc(C(F)(F)F)cc2)cc1NC(=O)c1c(F)cccc1F	44.8 µM	
O=C(Nc1ncccc1O)c1ccc2ncsc2c1	159 µM	
O=C(Nc1nc2ccc(Br)cc2s1)c1cc(Br)c(Br)s1		viability ([2]; at 150 µM (top of the series)): 110% (inactive)
CC(C)(C)c1ccc(-c2cc(NC(=O)c3cccc(F)c3)c(C(=O)O)s2)cc1	21.1 µM	
O=C(Nc1cc(-c2ccc(C(F)(F)F)cc2)sc1C(=O)O)c1cc2ccccc2o1	72.1 µM	
O=C(Nc1ccncc1)c1ccc2ncsc2c1	178 µM and 244 µM	
CCCOc1ccc(-c2cc(NC(=O)c3c(F)cc(F)cc3F)c(C(=O)O)s2)cc1	85.6 µM	
CC(C)(C)c1ccc(-c2cc(NC(=O)c3ccc(Br)s3)c(C(=O)O)s2)cc1	20.5 µM	
[N-]=[N+]=NCCOc1ccc(-c2cc(NC(=O)c3c(F)cccc3F)c(C(=O)O)s2)cc1	273 µM	

SMILES	CC50 [1]	further results
O=C(O)c1sc(-c2ccc(OCC(F)(F)F)cc2)cc1NC(=O)c1c(F)cc(F)cc1F	161 µM	
CCCCOc1ccc(-c2cc(NC(=O)c3ccc(Br)o3)c(C(=O)O)s2)cc1	43.4 µM	
CCOc1ccc(-c2cc(NC(=O)c3ccc(Br)o3)c(C(=O)O)s2)cc1	58.4 µM	
CC(C)c1ccc(-c2cc(NC(=O)c3cccc(F)c3)c(C(=O)O)s2)cc1	37.5 µM	
COc1ccc2nc(NC(=O)c3cccs3)sc2c1	29.3 µM	
CCCc1ccc(-c2cc(NC(=O)c3ccc(Br)o3)c(C(=O)O)s2)cc1	46.4 µM	
O=C(O)c1sc(-c2ccc(C(F)(F)F)cc2)cc1NS(=O)(=O)c1ccc(Br)s1	45.2 µM	
CCOc1ccc(-c2cc(NC(=O)c3c(F)cccc3C(F)(F)F)c(C(=O)O)s2)cc1	62 µM	
O=C(Nc1ccnc(Br)c1)c1ccc2ncsc2c1	136 µM	
COc1cccc2sc(NCc3ccc(Br)s3)nc12	165 µM	
CCOc1ccc(-c2cc(NC(=O)c3c(F)cccc3F)c(C(=O)O)s2)cc1	42.1 µM and 51.6 µM	
CCOc1ccc(-c2cc(NC(=O)c3ccc(Br)s3)c(C(=O)O)s2)cc1	49.7 µM	
O=C(Nc1ccnc(F)c1)c1ccc2ncsc2c1	119 µM	
COc1ccc(-c2cc(NC(=O)c3cc4ccccc4o3)c(C(=O)O)s2)cc1	284 µM	
Cc1ccc(-c2cc(NC(=O)c3cccc(F)c3)c(C(=O)O)s2)cc1	43.9 µM	
COc1cccc2sc(NC(=O)c3ccc(Br)s3)nc12	24.4 µM	
O=C(Nc1ccncc1F)c1ccc2ncsc2c1	229 µM	
O=C(Nc1cc(-c2ccccc2)sc1C(=O)O)c1ccc(Br)o1	53.3 µM	
CN(C(=O)c1ccc2ncsc2c1)c1ccccc1	267 µM	
O=C(O)c1sc(-c2ccc(OCCC(F)(F)F)cc2)cc1NC(=O)c1c(F)cc(F)cc1F	63.6 µM	
CCOc1ccc(-c2cc(NC(=O)c3cc4ccccc4o3)c(C(=O)O)s2)cc1	193 µM	
CCOc1ccc(-c2cc(NC(=O)c3cccc(F)c3)c(C(=O)O)s2)cc1	55.6 µM	
O=C(Nc1cc(-c2ccc(C(F)(F)F)cc2)sc1C(=O)O)c1ccc(Br)o1	47.5 µM	
COc1ccc2nc(NC(=O)c3ccco3)sc2c1	66.7 µM	
O=C(Nc1cc(-c2ccc(C(F)(F)F)cc2)sc1C(=O)O)c1cccc(F)c1	35.1 µM	
O=C(Nc1cc(-c2ccc(OC(F)(F)F)cc2)sc1C(=O)O)c1cccc(F)c1	52.1 µM	
O=C(Nc1cc(-c2ccc(OCCCC(F)(F)F)cc2)sc1C(=O)O)c1ccc(Br)o1	38.7 µM	

SMILES	CC50 [1]	further results
COc1ccc(-c2cc(NC(=O)c3c(F)cccc3F)c(C(=O)O)s2)cc1	53.3 µM	
O=C(Nc1cc(-c2ccc(OCC(F)(F)F)cc2)sc1C(=O)O)c1ccc(Br)o1	50 µM	
CC(C)(C)c1ccc(-c2cc(NC(=O)c3c(F)cccc3F)c(C(=O)O)s2)cc1	35.1 µM	
O=C(NCc1cc([N+](=O)[O-])ccc1O)c1cccnc1Sc1ccccc1Cl	51.9 µM	
Cc1ccc(-c2cc(NC(=O)c3cc4ccccc4o3)c(C(=O)O)s2)cc1	94.6 µM	
CC(C)(C)c1ccc(-c2cc(NC(=O)c3cc4ccccc4o3)c(C(=O)O)s2)cc1	34.5 µM	
COc1ccc(-c2cc(NC(=O)c3ccc(Br)o3)c(C(=O)O)s2)cc1	50.5 µM	
Cc1ccc(-c2cc(NC(=O)c3c(F)cccc3F)c(C(=O)O)s2)cc1	57.3 µM	
CCOc1ccc(-c2cc(NC(=O)c3c(F)cc(F)cc3F)c(C(=O)O)s2)cc1	76.6 µM	
O=C(Nc1ccc2ncsc2c1)c1ccncc1		viability ([2]; at 300 µM (top of the series)): 119% (inactive)
O=C(Nc1cc(-c2ccccc2)sc1C(=O)O)c1cccs1	34.7 µM	
CCCCOc1ccc(-c2cc(NC(=O)c3c(F)cccc3F)c(C(=O)O)s2)cc1	42.6 µM	
Cc1ccc(-c2cc(NC(=O)c3ccc(Br)o3)c(C(=O)O)s2)cc1	50.7 µM	
O=C(O)c1sc(-c2ccc(OC(F)(F)F)cc2)cc1NC(=O)c1c(F)cccc1F	51 µM	
O=C(Nc1cc(-c2ccc(OC(F)(F)F)cc2)sc1C(=O)O)c1ccc(Br)o1	33.6 µM	
O=C(Nc1cc(-c2ccc(OC(F)(F)F)cc2)sc1C(=O)O)c1cc2ccccc2o1	40.6 µM	
O=C(Nc1ccnc(Cl)c1)c1ccc2ncsc2c1	38.8 µM	
Cc1ccc(-c2cc(NC(=O)c3ccc(Br)s3)c(C(=O)O)s2)cc1	66 µM	
CCOc1ccc2nc(NC(=O)c3ccc(Br)s3)sc2c1	91.2 µM	
CCCc1ccc(-c2cc(NC(=O)c3c(F)cccc3F)c(C(=O)O)s2)cc1	54.9 µM	
Cc1ccc(-c2cc(NS(=O)(=O)c3ccc(Br)s3)cs2)cc1	94 µM	
CC(C)c1ccc(-c2cc(NC(=O)c3c(F)cccc3F)c(C(=O)O)s2)cc1	32.4 µM	
O=C(O)c1sc(-c2ccc(OCCCC(F)(F)F)cc2)cc1NC(=O)c1c(F)cccc1F	241 µM	
CCCCOc1ccc(-c2cc(NC(=O)c3c(F)cc(F)cc3F)c(C(=O)O)s2)cc1	56.2 µM	
CCOc1ccc(-c2cc(NC(=O)c3ccc(OC)c(OC)c3)c(C(=O)O)s2)cc1	61.8 µM	
O=C(O)c1sc(-c2ccc(OCCCC(F)(F)F)cc2)cc1NC(=O)c1c(F)cc(F)cc1F	54.7 µM	

Source: PubChem BioAssay AID602414 (Southern Research Specialized Biocontainment Screening …, 2012)
